The values that follow come from ChEMBL document CHEMBL3808283, “Biological Characterization and in Vivo Assessment of the Activity of a New Synthetic Macrocyclic Antifungal Compound” (J Med Chem, 2016).

≈ marks a conversion by molar mass, not a printed value. Calls of active or inactive are those of the source. No cut-off for these calls is given here.

For data set [1], the system named is Candida albicans. As to the kind of experiment: Antifungal activity against Candida albicans ATCC 60193 up to 96 hrs by broth dilution assay. The class given is functional. As to conditions: ATCC 60193, 96 h. On the technique in general: In broth dilution the organism is exposed to a series of concentrations in liquid medium.
Data set [2] is described as follows: Drug transport in Candida albicans ATCC 60193 assessed as ABC transpoter-mediated drug accumulation at 5 to 80 uM after 24 hrs by confocal microscopic analysis. The class given is ADME.
Data set [3] can be described thus: Drug transport in Cryptococcus neoformans assessed as ABC transpoter-mediated drug accumulation at 5 to 80 uM after 24 hrs by confocal microscopic analysis. The class given is ADME.
Data set [4] relates to Candida albicans. Kind of data set: Antifungal activity against Candida albicans isolate DSY654 harboring CDR1/2 deletion mutant at 100 ug/ml by serial dilution assay. In kind it is functional, organism-based. An outline of the steps:
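Spot dilution assay: C. albicans cells 10-fold serially diluted from 2 × 10^7 cells/mL, with 5 µL of each dilution spotted onto YEPD agar plates containing the drug.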

Data set [5] can be described thus: Drug transport in Cryptococcus neoformans assessed as ABC transpoter-mediated drug accumulation in cytoplasm at 40 uM after 48 hrs by confocal microscopic analysis. The class given is ADME. The procedure, abridged:
(§1)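 C. albicans ATCC 60193 or Cry. neoformans treated 48 h with the fluorescent probe at 40 µM from a DMSO solution. Cells were washed twice in PBS, fixed in 4% formaldehyde for 30 min at 4 °C, washed again, spotted on glass slides, dried and mounted. Examined by confocal microscopy, with visible, fluorescent and merged images compared against untreated cells.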

Data set [6] can be described thus: Drug transport in Candida albicans ATCC 60193 with damaged cell wall assessed as ABC transpoter-mediated drug accumulation in cytoplasm at 40 uM after 48 hrs by confocal microscopic analysis. The class given is ADME. The procedure, abridged: as §1
A short description of data set [7]: Drug transport in Candida albicans ATCC 60193 assessed as ABC transpoter-mediated drug accumulation in cytoplasm at 40 uM after 48 hrs by confocal microscopic analysis. The class given is ADME. The procedure, abridged: as §1
Data set [8] is described as follows: Drug transport in Cryptococcus neoformans with damaged cell wall assessed as ABC transpoter-mediated drug accumulation in cytoplasm at 40 uM after 48 hrs by confocal microscopic analysis. In kind it is ADME. An outline of the steps: as §1
Data set [9] deals with Candida albicans. As to the kind of experiment: Antifungal activity against fluconazole-susceptible Candida albicans ATCC 90028 in immunocompetent Balb/c mouse candidiasis model assessed as reduction in CFU count in kidney at 8 mg/kg/day, ip regime measured on day 7 post infection. The class given is functional, organism-based. An outline of the steps:
(§2)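 Immunocompetent BALB/c mice, 10 per strain group, received 7 × 10^4 CFU of C. albicans in 200 µL saline via the lateral vein. Fluconazole was given i.p. at 8 mg/kg/day. On day 7, spleen and kidneys were weighed, homogenized, and plated on YPD agar (2 days, 30 °C) for CFU per gram of organ. Analysis used Wilcoxon rank-sum, P<0.05.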

The test system of data set [10] is Candida albicans. Kind of data set: Antifungal activity against fluconazole-susceptible Candida albicans ATCC 90028 in immunocompetent Balb/c mouse candidiasis model assessed as reduction in CFU count in spleen at 8 mg/kg/day, ip regime measured on day 7 post infection. In kind it is functional, organism-based. An outline of the steps: as §2
Data set [11] concerns Candida albicans. As to the kind of experiment: Antifungal activity against azole-susceptible Candida albicans isolate DSY294 in immunocompetent Balb/c mouse candidiasis model assessed as reduction in CFU count in spleen at 8 mg/kg/day, ip regime measured on day 7 post infection. The class given is functional, organism-based. An outline of the steps:
as §2

Data set [12] relates to Candida albicans. As to the kind of experiment: Antifungal activity against azole-susceptible Candida albicans isolate DSY294 in immunocompetent Balb/c mouse candidiasis model assessed as reduction in CFU count in kidney at 8 mg/kg/day, ip regime measured on day 7 post infection. The class given is functional, organism-based. The procedure, abridged: as §2

By MIC is commonly meant the least concentration at which growth counts as inhibited. A low value points to inhibition by little substance. Consider `CN(C)c1cccc2c(S(=O)(=O)NCCCCCCCCN3CCCCCCCCNC(=N)NC3=O)cccc12`, for which the minimum inhibitory concentration (MIC) with Candida albicans [1] was above 125 µM. In addition, the Drug transport result in data set [2] and in [3] was “Active” throughout.

With `OCCN1CCN(CCCN2c3ccccc3Sc3ccc(C(F)(F)F)cc32)CC1`, the result in the data set with Candida albicans [4] was Active.

Compound `CN(C)c1cccc2c(S(=O)(=O)NC(=N)NCCCCCCCCN3CCCCCCCCNC(=N)NC3=O)cccc12` displayed an MIC against Candida albicans [1] above 125 µM. Moreover, the Drug transport result in data set [2] and in data set [3] was “Active” throughout.

Regarding `C/C=C/CNC(=N)NCCCCCCCCN1CCCCCCOc2cc(OCCCNC(=S)Nc3ccc4c(c3)C(=O)OC43c4ccc(O)cc4Oc4cc(O)ccc43)ccc2CNC(=N)NC1=O`, in the data set on Candida albicans [1], the minimum inhibitory concentration (MIC) was found to be 80 µM (≈ 78.1 µg/mL). Also, the Drug transport entry in data set [5] is recorded as “Active”; in data set [6], “Not Active”; in [7], “Active”; in [8], “Not Active”.

Consider `OC(Cn1cncn1)(Cn1cncn1)c1ccc(F)cc1F`, for which the result in the data set on Candida albicans [9], with Candida albicans [10], in the data set on Candida albicans [11] and with Candida albicans [12] was Active.
